Measured values: ChEMBL document CHEMBL1773032, “Pierreiones A-D, solid tumor selective pyranoisoflavones and other cytotoxic constituents from Antheroporum pierrei” (J Nat Prod, 2011)

How the values were obtained:
[1] = test system: HCT-116; assay: Cytotoxicity against human HCT116 cells measured per disk after 5 days by hemocytometer counting; assay type: functional, cell-based
Summary of the method: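 HCT-116 cells seeded at 5 × 10^4 cells per T25 flask in RPMI-1640 with 15% FBS, 1% penicillin-streptomycin and 1% glutamine, 37 °C, 5% CO2. Drug added at several concentrations on day 3, then incubated 120 h (5 d). Cells trypsinized, washed and resuspended in HBSS, counted by hemocytometer. Counts normalized to untreated control to give IC50.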

[2] = test system: MC-38; assay: Selective toxicity against mouse C38 cells assessed as differential zone units at 68 ug/mL by disk diffusion soft agar colony formation assay relative to mouse L1210 cells; assay type: functional
Summary of the method: (§1)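 Murine Colon 38 and leukemia L1210 cells tested in the disk diffusion soft agar colony formation assay. Differential cytotoxicity expressed as the difference in inhibition zone size between the two lines, in zone units (200 zone units = 6 mm).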

[3] = test system: MC-38; assay: Selective toxicity against mouse C38 cells assessed as differential zone units at 66 ug/mL by disk diffusion soft agar colony formation assay relative to mouse L1210 cells; assay type: functional; summary of the method: as §1
[4] = test system: MC-38; assay: Selective toxicity against mouse C38 cells assessed as differential zone units at 1.9 ug/mL by disk diffusion soft agar colony formation assay relative to mouse L1210 cells; assay type: functional; summary of the method: as §1
[5] = test system: MC-38; assay: Selective toxicity against mouse C38 cells assessed as differential zone units at 0.26 ug/mL by disk diffusion soft agar colony formation assay relative to mouse L1210 cells; assay type: functional; summary of the method: as §1
[6] = test system: MC-38; assay: Selective toxicity against mouse C38 cells assessed as differential zone units at 0.23 ug/mL by disk diffusion soft agar colony formation assay relative to mouse L1210 cells; assay type: functional
Summary of the method: (§2)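 Disk diffusion soft agar colony-formation assay with murine Colon 38 (colon adenocarcinoma) and L1210 (lymphocytic leukemia) cells. The zone of inhibited colony formation around each disk is measured in zone units, where 200 zone units = 6 mm. Selectivity is the solid tumor minus leukemia zone difference.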

[7] = test system: MC-38; assay: Selective toxicity against mouse C38 cells assessed as differential zone units at 0.24 ug/mL by disk diffusion soft agar colony formation assay relative to mouse L1210 cells; assay type: functional; summary of the method: as §2

With COc1cc(-c2coc3cc4c(c(OC)c3c2=O)C=CC(C)(C)O4)ccc1OC[C@@H](O)C(C)(C)O [PIERREIONE A] the IC50 [1] was 7.5 µg and the Activity [2] was 300 Zone units.

Work on COc1cc(-c2coc3cc4c(cc3c2=O)C=CC(C)(C)O4)ccc1OC[C@@H](O)C(C)(C)O [PIERREIONE B] yielded an IC50 [1] of 18 µg and an Activity [3] of 300 Zone units.

COc1cc(-c2coc3cc4c(c(OC)c3c2=O)C=CC(C)(C)O4)ccc1OCC=C(C)C [PIERREIONE C] was tested, and the IC50 [1] was greater than 46 µg.

COc1cc(-c2coc3cc4c(cc3c2=O)C=CC(C)(C)O4)ccc1OCC=C(C)C [PIERREIONE D] showed an IC50 [1] of 30 µg and an Activity [4] of 600 Zone units.

C=C(C)[C@H]1Cc2c(ccc3c2O[C@@H]2COc4cc(OC)c(OC)cc4[C@]2(O)C3=O)O1 [ROTENOLONE] was tested, and the IC50 [1] was 0.055 µg and the Activity [5] was 450 Zone units.

In the case of C=C(C)[C@H]1Cc2c(ccc3c2O[C@@H]2COc4cc(OC)c(OC)cc4[C@@H]2C3=O)O1 [ROTENONE], the IC50 [1] is reported as 0.045 µg and the Activity [6] is reported as 500 Zone units.

COc1cc2c(cc1OC)[C@]1(O)C(=O)c3ccc4c(c3O[C@@H]1CO2)C=CC(C)(C)O4 [TEPHROSIN] showed an IC50 [1] of 0.04 µg and an Activity [7] of 550 Zone units.
